In PMC7723234 (Journal of medicinal chemistry, 2019):
Entries after “also recorded” stand apart in the source; their conditions may differ.

Assays:
In vivo PK studies = settings: female CD-1 mice, single IP 50 mg/kg, plasma
How it was run: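 Female CD-1 mice got one IP dose of 50 mg/kg in 100% DMSO. Blood was sampled from 0.25–24 h, three mice per time point (21 per compound), into sodium heparin. Plasma was spun out (1800xg, 10 min, 4 °C), frozen at −80 °C, mixed 1:1 with ACN acidified with formic or trifluoroacetic acid (0.1%, varying by compound), centrifuged and analysed by LC-MS/MS.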

Human TOP2A = Human TOP2A (Homo sapiens, UniProt P11388); test: TOP2A decatenation assay; format: biochemical; settings: screen at 30 μM / SAR discussion
How it was run: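 For screening, TOP2A (3U/reaction) was preincubated 20 min at 37 °C with 30 μM test compound in 1.2% DMSO. Then 2 mM ATP and 35 ng kDNA were added for 1 h at 37 °C. Products ran on 0.8% agarose in TBE with 0.2 μg/mL ethidium bromide (1 h, 100 V), and decatenated bands were compared with vehicle. Dose-responses used 2-fold dilutions (58.6 nM–30 μM) and 4U enzyme.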

[1] = tested on: TOP2A-dependent TCF-transcription in SW620-TOP tumor organoids; test: 3D tumor organoid TOPflash reporter assay; format: cell-based
How it was run: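 SW620 cells stably carrying pCDH-TOPflash-luc-EF1-puro were seeded at 5,000 cells/well in ultra-low-attachment U-bottom wells, centrifuged, given 2% Matrigel (final) and grown 72 h in phenol red-free RPMI-1640 with 5% FBS. Organoids were treated 72 h. One-Glo luciferase and CellTiter-Glo 3D were added 1:1 and luminescence read. TCF signal was normalised to viability, then to DMSO controls.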

SW620 = test: γ-H2AX DNA damage assay; format: cell-based; settings: concentration range 0–40 μM
[2] = Microsome stability studies; format: in vitro ADME; settings: mouse microsomes; for microsomal stability (in words): Phase I, 0 to 60 min
How it was run: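 Female CD-1 mouse liver microsomes (0.5 mg/mL) with 1.5 mM NADPH in 0.1 M phosphate buffer, pH 7.4, were pre-warmed 5 min at 37 °C. Reactions were started with 1 μg/mL test compound and run at 37 °C. Aliquots taken over 0–60 min were quenched with equal-volume acetonitrile and centrifuged (20,000g, 10 min) for LCMS. Compound-stability controls under reaction conditions were included.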

hTopoIIα = hTopoIIα (Homo sapiens, UniProt P11388); test: TOP2A ATPase assay; format: biochemical; settings: ATP hydrolysis, Vmax unchanged, KM shifts
[3] = tested on: caspase 3 and 7 activity in SW620 tumor organoids; test: Tumor organoid caspase 3/7 activity; format: cell-based; settings: higher doses, vs DMSO
How it was run: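 SW620 cells were seeded at 2,000/well in round-bottom ultra-low-attachment 384-well plates in RPMI-1640 with 5% FBS and 2% Matrigel, grown 72 h, then treated with a range of doses for 72 h. Caspase-Glo 3/7 was added 1:1, plates shaken 30 min, and luminescence read. Staurosporine served as positive control and 0.4% DMSO as negative control.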

SW620 tumor organoids = test: SW620 tumor organoid growth in volume; format: cell-based; settings: 72 h, vs DMSO
SW620 cells = test: Tumor organoid CSC stemness assay; format: cell-based; settings: SW620 cells pretreated 24 h, colonies over seven days, vs DMSO
[4] = Compound aqueous solubility in PBS; format: physicochemical; settings: ratio to prototype 7
How it was run: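 Test compound (1 mg) was dissolved in 200 μL 10% DMSO in PBS, pH 7.4, and equilibrated as for the 1-propanol solutions (18 h, 25 °C), then centrifuged. The UV absorption spectrum was compared with a fully saturated 1-propanol solution, and solubility was calculated by linear regression.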

[5] = tested on: TOP2A mediated TCF-transcription; settings: cited from earlier work
[6] = cited from earlier work
[7] = cited from earlier work; remark: listed apart in the source

Human TOP2A, sequence (P11388 whole entry): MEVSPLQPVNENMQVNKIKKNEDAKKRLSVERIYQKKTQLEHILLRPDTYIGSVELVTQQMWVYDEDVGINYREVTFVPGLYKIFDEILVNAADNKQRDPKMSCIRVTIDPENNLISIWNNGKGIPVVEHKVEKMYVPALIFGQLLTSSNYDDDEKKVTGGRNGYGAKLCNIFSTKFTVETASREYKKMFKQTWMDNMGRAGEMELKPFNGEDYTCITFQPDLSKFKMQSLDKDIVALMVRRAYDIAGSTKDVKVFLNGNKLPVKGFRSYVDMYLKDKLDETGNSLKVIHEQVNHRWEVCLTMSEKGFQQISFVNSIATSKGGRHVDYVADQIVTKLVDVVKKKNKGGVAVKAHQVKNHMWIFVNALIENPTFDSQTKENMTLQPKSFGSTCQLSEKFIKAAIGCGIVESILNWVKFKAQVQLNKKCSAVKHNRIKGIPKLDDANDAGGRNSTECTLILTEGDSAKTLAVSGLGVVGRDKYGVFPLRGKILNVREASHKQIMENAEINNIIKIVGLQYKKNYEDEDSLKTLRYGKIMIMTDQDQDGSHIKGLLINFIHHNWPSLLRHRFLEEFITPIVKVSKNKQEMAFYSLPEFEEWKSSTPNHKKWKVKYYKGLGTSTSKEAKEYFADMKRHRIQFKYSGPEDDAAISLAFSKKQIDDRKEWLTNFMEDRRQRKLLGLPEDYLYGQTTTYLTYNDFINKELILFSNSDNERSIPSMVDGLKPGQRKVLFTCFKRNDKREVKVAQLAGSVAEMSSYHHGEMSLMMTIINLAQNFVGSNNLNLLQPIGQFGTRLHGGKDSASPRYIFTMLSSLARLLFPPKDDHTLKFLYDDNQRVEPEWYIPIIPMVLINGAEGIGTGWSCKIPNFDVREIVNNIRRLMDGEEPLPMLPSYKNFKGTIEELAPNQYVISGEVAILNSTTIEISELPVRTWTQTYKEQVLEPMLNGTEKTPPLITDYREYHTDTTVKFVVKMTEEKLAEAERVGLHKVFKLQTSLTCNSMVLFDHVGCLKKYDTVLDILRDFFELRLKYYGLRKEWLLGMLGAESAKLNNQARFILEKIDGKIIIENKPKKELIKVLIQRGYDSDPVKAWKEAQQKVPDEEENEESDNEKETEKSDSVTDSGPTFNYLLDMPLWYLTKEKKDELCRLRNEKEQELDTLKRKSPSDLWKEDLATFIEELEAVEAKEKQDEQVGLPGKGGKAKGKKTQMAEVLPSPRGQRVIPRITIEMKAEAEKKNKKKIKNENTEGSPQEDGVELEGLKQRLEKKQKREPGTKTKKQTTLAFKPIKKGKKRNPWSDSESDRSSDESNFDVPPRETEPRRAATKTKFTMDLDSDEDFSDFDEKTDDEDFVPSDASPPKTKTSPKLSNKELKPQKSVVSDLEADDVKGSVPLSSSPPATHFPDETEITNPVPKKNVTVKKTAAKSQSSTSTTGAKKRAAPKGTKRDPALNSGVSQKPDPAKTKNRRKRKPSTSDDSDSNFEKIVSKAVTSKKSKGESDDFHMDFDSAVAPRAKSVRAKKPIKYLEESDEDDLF
hTopoIIα, sequence (P11388 whole entry): as above

CC(=O)Nc1ccc2c(-c3cc(F)ccc3O)ccnc2c1O [Compound 7, 7-Acetamido-4-(5-fluoro-2-hydroxyphenyl)-8-hydroxyquinoline]
CL (In vivo PK studies): 64.5 mL/min/kg
inhibition of TOP2A decatenation (in words) (Human TOP2A): complete inhibition
inhibition of TOP-activity (TOPflash) in words [1]: significantly inhibit
DNA double stranded breaks (H2AX S139 phosphorylation immunofluorescence) (SW620): do not cause DNA DSBs
microsomal stability (in words) [2]: metabolized faster within the first 30 minutes
mode of TOP2A inhibition (hTopoIIα): competitive mode of inhibition
induction of apoptosis (caspase 3 and 7 cleavage) in words [3]: induce apoptosis
tumor organoid growth in volume (SW620 tumor organoids): significantly inhibited tumor organoid growth
colony formation (clonogenic assay) (SW620 cells): inhibit colony formation

CC(=O)Nc1ccc2c(-c3ccccc3)ccnc2c1O [Compound 28, 7-Acetamido-4-(phenyl)-8-hydroxyquinoline]
microsomal stability (in words) [2]: biphasic kinetics

CC(=O)Nc1ccc2c(-c3ccc(F)cc3)ccnc2c1O [Compound 30, 7-Acetamido-4-(4-fluorophenyl)-8-hydroxyquinoline]
inhibition of TOP2A decatenation (in words) (Human TOP2A): activity is lost

CC(=O)Nc1ccc2c(-c3cccc(C(F)(F)F)c3)ccnc2c1O [Compound 31, 7-Acetamido-4-((3-trifluoromethyl)phenyl)-8-hydroxyquinoline]
inhibition of TOP2A decatenation (in words) (Human TOP2A): excellent inhibitory activity
microsomal stability (in words) [2]: not readily transformed by Phase I metabolic enzymes

CC(=O)Nc1ccc2c(-c3ccc(C(F)(F)F)cc3)ccnc2c1O [Compound 32, 7-Acetamido-4-((4-trifluoromethyl)phenyl)-8-hydroxyquinoline]
inhibition of TOP2A decatenation (in words) (Human TOP2A): excellent inhibitory activity

CC(=O)Nc1ccccc1-c1ccnc2c(O)c(NC(C)=O)ccc12 [Compound 34, 7-Acetamido-4-(2-acetamidophenyl)-8-hydroxyquinoline]
inhibition of TOP2A decatenation (in words) (Human TOP2A): significant loss of activity

CC(=O)Nc1ccc(-c2ccnc3c(O)c(NC(C)=O)ccc23)cc1 [Compound 35, 7-Acetamido-4-(4-acetamidophenyl)-8-hydroxyquinoline]
inhibition of TOP2A decatenation (in words) (Human TOP2A): restored inhibitory activity
microsomal stability (in words) [2]: not readily transformed by Phase I metabolic enzymes

CC(=O)Nc1cccc(-c2ccnc3c(O)c(NC(C)=O)ccc23)c1 [Compound 36, 7-Acetamido-4-(3-acetamidophenyl)-8-hydroxyquinoline]
inhibition of TOP2A decatenation (in words) (Human TOP2A): significant loss of activity

CC(=O)Nc1ccc2c(-c3cc(C(F)(F)F)ccc3O)ccnc2c1O [Compound 37, 7-Acetamido-4-(2-hydroxy-5-trifluoromethylphenyl)-8-hydroxyquinoline]
inhibition of TOP2A decatenation (in words) (Human TOP2A): excellent inhibitory activity

CC(=O)Nc1ccc2c(-c3cc(Cl)ccc3O)ccnc2c1O [Compound 38, 7-Acetamido-4-(5-chloro-2-hydroxyphenyl)-8-hydroxyquinoline]
inhibition of TOP2A decatenation (in words) (Human TOP2A): did not inhibit

O=C(CCN1CCOCC1)Nc1ccc2c(-c3cc(F)ccc3O)ccnc2c1O [Compound 42, 4-(5-fluoro-2-hydroxyphenyl)-8-hydroxy-7-(3-(morpholin-4-yl)propanamido)quinoline]
CL (In vivo PK studies): 62.2 mL/min/kg
microsomal stability (in words) [2]: least stable
induction of apoptosis (caspase 3 and 7 cleavage) in words [3]: induce apoptosis
tumor organoid growth in volume (SW620 tumor organoids): significantly inhibited tumor organoid growth
solubility in PBS compared to prototype 7 [4]: 3.4 times

CC(=O)Nc1ccc2c(-c3cc4ccccc4o3)ccnc2c1O [Compound 53, 7-Acetamido-4-(2-benzofuranyl)-8-hydroxyquinoline]
CL (In vivo PK studies): 283.2 mL/min/kg
inhibition of TOP2A decatenation (in words) (Human TOP2A): complete inhibitory activity
microsomal stability (in words) [2]: not readily transformed by Phase I metabolic enzymes

CC(=O)Nc1ccc2c(-c3cc4ccccc4s3)ccnc2c1O [Compound 54, 7-Acetamido-4-(benzo[b]thiophen-2-yl)-8-hydroxyquinoline]
inhibition of TOP2A decatenation (in words) (Human TOP2A): inhibition was lost

CC(=O)Nc1ccc2c(-c3ccco3)ccnc2c1O [Compound 55, 7-Acetamido-4-(2-furanyl)-8-hydroxyquinoline]
inhibition of TOP2A decatenation (in words) (Human TOP2A): significant loss of activity

CC(=O)Nc1ccc2c(-c3ccsc3)ccnc2c1O [Compound 58, 7-Acetamido-4-(thiophen-3-yl)-8-hydroxyquinoline]
inhibition of TOP2A decatenation (in words) (Human TOP2A): improves activity compared to the 3-furanyl analog 56
microsomal stability (in words) [2]: metabolized faster within the first 30 minutes; also recorded: biphasic kinetics

O=C(CN1CCOCC1)Nc1ccc2c(-c3cc4ccccc4o3)ccnc2c1O [Compound 60, 4-(2-benzofuranyl)-8-hydroxy-7-(2-(morpholin-4-yl)acetamido)quinoline]
CL (In vivo PK studies): 137 mL/min/kg
microsomal stability (in words) [2]: not readily transformed by Phase I metabolic enzymes
induction of apoptosis (caspase 3 and 7 cleavage) in words [3]: induce apoptosis
tumor organoid growth in volume (SW620 tumor organoids): significantly inhibited tumor organoid growth

O=C(CCN1CCOCC1)Nc1ccc2c(-c3cc4ccccc4o3)ccnc2c1O [Compound 61, 4-(2-benzofuranyl)-8-hydroxy-7-(3-(morpholin-4-yl)propanamido)quinoline]
CL (In vivo PK studies): 61.8 mL/min/kg
half-life at 1 μg/mL ([2]; female, CD-1, mouse, pH 7.4): 15 min
microsomal stability (in words) [2]: not readily transformed by Phase I metabolic enzymes

COc1cc([C@@H]2c3cc4c(cc3[C@@H](O[C@@H]3O[C@@H]5CO[C@@H](C)O[C@H]5[C@H](O)[C@H]3O)[C@H]3COC(=O)[C@H]23)OCO4)cc(OC)c1O [etoposide]
effect on TOP2A mediated TCF-transcription [5]: do not inhibit

O=C1NC(=S)NC(=O)C1C(=O)Nc1ccccc1 [merbarone]
effect on TOP2A mediated TCF-transcription [5]: do not inhibit

Cn1ccc2c(c1=O)C(=O)c1nccc3c1c-2nc1ccccc13 [neo, neoamphimedine]
metabolic stability [6]: metabolically unstable
effect on TOP2A mediated TCF-transcription [5]: prevents TCF-transcription
DNA double stranded breaks (H2AX S139 phosphorylation immunofluorescence) (SW620): do not cause DNA DSBs
mode of TOP2A inhibition (hTopoIIα): competitive mode of inhibition
solubility in water [7]: insoluble
